In ChEMBL document CHEMBL1133621, “Synthesis, characterization, and cytotoxicity of trifunctional dinuclear platinum complexes: comparison of effects of geometry and polyfunctionality on biological activity” (J Med Chem, 2000):
“And” between values parts separate entries of the source, which are not always exact repeats. Identical values can stand only once.

Tests used:
Type in all cases: functional, cell-based
41M [1] = assay: Cytotoxic activity in a panel of Human ovarian tumor 41M/CDDP cell line after 96h of drug exposure
Method in brief: (§1)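 SRB growth-inhibition assay. Cells were seeded at (3-8) × 10^3 per well and left to attach overnight. Platinum agents were added after serial dilution, in quadruplicate wells, with continuous 96 h exposure. Growth in treated and control wells was quantified by staining with 0.4% SRB dissolved in 1% acetic acid.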

A2780 [2] = assay: Cytotoxic activity in a panel of Human ovarian tumor A2780 cell line after 96h of drug exposure; method in brief: as §1
A2780 [3] = assay: Cytotoxic activity in a panel of Human ovarian tumor A2780/CDDP cell line after 96h of drug exposure; method in brief: as §1
SK-OV-3 = assay: Cytotoxic activity in a panel of Human ovarian tumor SKOV-3 cell line after 96h of drug exposure; method in brief: as §1
41M [4] = assay: Cytotoxic activity in a panel of Human ovarian tumor 41M cell line after 96h of drug exposure; method in brief: as §1
HX62 cell line = assay: Cytotoxic activity in a panel of Human ovarian tumor HX/62 cell line after 96h of drug exposure; method in brief: as §1
41M [5] = assay: RF(Resistant factor) is determined from the ratio of IC50 of 41M to the IC50 of CDDP cell lines
CH1 [6] = assay: RF(Resistant factor) is determined from the ratio of IC50 of CH1 to the IC50 of CDDP cell lines
A2780 [7] = assay: RF(Resistant factor) is determined from the ratio of IC50 of A2780 to the IC50 of CDDP cell lines
CH1 [8] = assay: Cytotoxic activity in a panel of Human ovarian tumor CH1 cell line after 96h of drug exposure; method in brief: as §1
CH1 [9] = assay: Cytotoxic activity in a panel of Human ovarian tumor CH1/CDDP cell line after 96h of drug exposure; method in brief: as §1

“trans-[{PtCl(NH3)2}-mu-{NH2(CH2)6NH2}-trans-{PtCl(NH3)2}] [listing 1 of 2 here]” was tested, and the IC50 (41M [1]) was 0.41 µM and 1.8 µM, the IC50 (A2780 [2]) was 0.066 µM and 0.25 µM and the IC50 (A2780 [3]) was 1.2 µM and 4.9 µM. For the same substance, the IC50 (SK-OV-3) was 15.3 µM and 87 µM, the IC50 (41M [4]) was 1.9 µM and 7.4 µM and the IC50 (HX62 cell line) was 11 µM and 14 µM.

With “trans-[{PtCl(NH3)2}-mu-{NH2(CH2)6NH2}-cis-{PtCl2(NH3)}]Cl [listing 1 of 2 here]” the RF (41M [5]) was 0.27 and 0.53, the RF (CH1 [6]) was 3.2 and 4.4 and the RF (A2780 [7]) was 3.2 and 5.2.

With “trans-[{PtCl(NH3)2}-mu-{NH2(CH2)6NH2}-cis-{PtCl2(NH3)}]Cl [listing 2 of 2 here]” the IC50 (41M [1]) was 0.67 µM and 1.3 µM, the IC50 (A2780 [2]) was 0.28 µM and 0.066 µM and the IC50 (CH1 [8]) was 0.3 µM and 0.22 µM. The IC50 (A2780 [3]) was 0.89 µM and 0.34 µM, the IC50 (SK-OV-3) was 31 µM and 17.7 µM and the IC50 (41M [4]) was 2.5 µM and 2.4 µM. For the same substance, the IC50 (CH1 [9]) was 0.97 µM and 0.98 µM and the IC50 (HX62 cell line) was 24 µM and 12.5 µM.

For CISPLATIN [listing 1 of 2 here], the RF (41M [5]) was 3.1, the RF (CH1 [6]) was 8 and the RF (A2780 [7]) was 11.7.

For “trans-[{PtCl(NH3)2}-mu-{NH2(CH2)6NH2}-trans-{PtCl(NH3)2}] [listing 2 of 2 here]”, the RF (41M [5]) was 0.21 and 0.24, the RF (CH1 [6]) was 3.3 and 2 and the RF (A2780 [7]) was 18 and 19.6.

CISPLATIN [listing 2 of 2 here] showed an IC50 (41M [1]) of 1.7 µM, an IC50 (CH1 [8]) of 0.18 µM and an IC50 (A2780 [3]) of 6.2 µM. The IC50 (SK-OV-3) was 8 µM, the IC50 (41M [4]) was 0.54 µM and the IC50 (CH1 [9]) was 1.45 µM. The IC50 (HX62 cell line) was 25 µM.
